≈ marks a conversion by molar mass, not a printed value.
Key:
Format in all cases: functional
[1] = system: Staphylococcus aureus; test: Antibacterial activity against methicillin-resistant Staphylococcus aureus ATCC 33591 by broth microdilution method
How it was run: (§1)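 MIC determined by broth microdilution following CLSI recommendations; strain is a methicillin-resistant S. aureus (MRSA).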

[2] = system: Staphylococcus aureus; test: Antibacterial activity against methicillin-sensitive Staphylococcus aureus 09-6 by broth microdilution method
How it was run: (§2)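 Value is the minimum inhibitory concentration (MIC), determined by broth microdilution following CLSI recommendations. Strains ATCC 29213, 15 and 09-06 are methicillin-sensitive S. aureus; ATCC 12228 and 09-9 are methicillin-sensitive S. epidermidis.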

[3] = system: Staphylococcus epidermidis; test: Antibacterial activity against methicillin-sensitive Staphylococcus epidermidis ATCC 12228 by broth microdilution method; how it was run: as §2
[4] = system: Staphylococcus aureus; test: Antibacterial activity against methicillin-sensitive Staphylococcus aureus 15 by broth microdilution method; how it was run: as §2
[5] = system: Staphylococcus epidermidis; test: Antibacterial activity against methicillin-resistant Staphylococcus epidermidis 09-3 by broth microdilution method
[6] = system: Staphylococcus epidermidis; test: Antibacterial activity against methicillin-sensitive Staphylococcus epidermidis 09-9 by broth microdilution method; how it was run: as §2
[7] = system: Staphylococcus aureus; test: Antibacterial activity against methicillin-sensitive Staphylococcus aureus ATCC 29213 by broth microdilution method; how it was run: as §2
[8] = system: Staphylococcus aureus; test: Antibacterial activity against methicillin-resistant Staphylococcus aureus 09-13 by broth microdilution method; how it was run: as §1

Compound	MIC [1]	MIC [2]	MIC [3]	MIC [4]	MIC [5]	MIC [6]	MIC [7]	MIC [8]
CC[C@H]1OC(=O)[C@H](C)C(=O)[C@H](C)[C@@H](O[C@@H]2O[C@H](C)[C@@H](OC(=O)NCCc3ccccc3)[C@H](N(C)C)[C@H]2O)[C@@](C)(OC)C[C@@H](C)/C(=N\O)[C@H](C)[C@H]2OC(=O)O[C@@]21C	> 32 µg/mL	1 µg/mL (≈ 1.26 µM)	0.5 µg/mL (≈ 0.631 µM)	1 µg/mL (≈ 1.26 µM)	> 32 µg/mL	2 µg/mL (≈ 2.53 µM)	1 µg/mL (≈ 1.26 µM)	> 32 µg/mL
CC[C@H]1OC(=O)[C@H](C)C(=O)[C@H](C)[C@@H](O[C@@H]2O[C@H](C)[C@@H](OC(=O)NCCc3ccccc3)[C@H](N(C)C)[C@H]2O)[C@@](C)(OC)C[C@@H](C)/C(=N\OC(=O)NCCc2ccccc2)[C@H](C)[C@H]2OC(=O)O[C@@]21C	> 32 µg/mL	> 32 µg/mL	> 32 µg/mL	> 32 µg/mL	> 32 µg/mL	> 32 µg/mL	> 32 µg/mL	> 32 µg/mL
CC[C@H]1OC(=O)[C@H](C)C(=O)[C@H](C)[C@@H](O[C@@H]2O[C@H](C)[C@@H](OC(=O)Nc3ccc(C(F)(F)F)cc3)[C@H](N(C)C)[C@H]2O)[C@@](C)(OC)C[C@@H](C)/C(=N\O)[C@H](C)[C@H]2OC(=O)O[C@@]21C	> 32 µg/mL	> 32 µg/mL	32 µg/mL (≈ 38.5 µM)	> 32 µg/mL	> 32 µg/mL	> 32 µg/mL	> 32 µg/mL	> 32 µg/mL
CC[C@H]1OC(=O)[C@H](C)C(=O)[C@H](C)[C@@H](O[C@@H]2O[C@H](C)[C@@H](OC(=O)NC3CCCCC3)[C@H](N(C)C)[C@H]2O)[C@@](C)(OC)C[C@@H](C)/C(=N\OC(=O)NC2CCCCC2)[C@H](C)[C@H]2OC(=O)O[C@@]21C	> 32 µg/mL	> 32 µg/mL	32 µg/mL (≈ 35.8 µM)	> 32 µg/mL	> 32 µg/mL	> 32 µg/mL	32 µg/mL (≈ 35.8 µM)	> 32 µg/mL
CCCCCNC(=O)O/N=C1\[C@H](C)C[C@](C)(OC)[C@H](O[C@@H]2O[C@H](C)[C@@H](OC(=O)NCCCCC)[C@H](N(C)C)[C@H]2O)[C@@H](C)C(=O)[C@@H](C)C(=O)O[C@H](CC)[C@@]2(C)OC(=O)O[C@@H]2[C@H]1C	> 64 µg/mL	> 64 µg/mL	> 64 µg/mL	> 64 µg/mL	> 64 µg/mL	> 64 µg/mL	> 64 µg/mL	> 64 µg/mL
CC[C@H]1OC(=O)[C@H](C)C(=O)[C@H](C)[C@@H](O[C@@H]2O[C@H](C)[C@@H](OC(=O)NCCCl)[C@H](N(C)C)[C@H]2O)[C@@](C)(OC)C[C@@H](C)/C(=N\OC(=O)NCCCl)[C@H](C)[C@H]2OC(=O)O[C@@]21C	> 32 µg/mL	> 32 µg/mL	> 32 µg/mL	> 32 µg/mL	> 32 µg/mL	> 32 µg/mL	> 32 µg/mL	> 32 µg/mL
CC[C@H]1OC(=O)[C@H](C)C(=O)[C@H](C)[C@@H](O[C@@H]2O[C@H](C)[C@@H](O)[C@H](N(C)C)[C@H]2O)[C@@](C)(OC)C[C@@H](C)/C(=N\O)[C@H](C)[C@H]2OC(=O)O[C@@]21C	> 64 µg/mL	2 µg/mL (≈ 3.1 µM)	2 µg/mL (≈ 3.1 µM)	> 64 µg/mL	> 64 µg/mL	2 µg/mL (≈ 3.1 µM)	2 µg/mL (≈ 3.1 µM)	> 64 µg/mL
CC[C@H]1OC(=O)[C@H](C)[C@@H](O[C@H]2C[C@@](C)(OC)[C@@H](O)[C@H](C)O2)[C@H](C)[C@@H](O[C@@H]2O[C@H](C)C[C@H](N(C)C)[C@H]2O)[C@](C)(OC)C[C@@H](C)C(=O)[C@H](C)[C@@H](O)[C@]1(C)O [CLARITHROMYCIN]	> 64 µg/mL	0.06 µg/mL (≈ 0.0802 µM)	0.06 µg/mL (≈ 0.0802 µM)	0.5 µg/mL (≈ 0.668 µM)	> 64 µg/mL	4 µg/mL (≈ 5.35 µM)	0.06 µg/mL (≈ 0.0802 µM)	> 64 µg/mL
CC[C@H]1OC(=O)[C@H](C)C(=O)[C@H](C)[C@@H](O[C@@H]2O[C@H](C)C[C@H](N(C)C)[C@H]2O)[C@](C)(OC)C[C@@H](C)C(=O)[C@H](C)[C@H]2N(CCCCn3cnc(-c4cccnc4)c3)C(=O)O[C@]12C [TELITHROMYCIN]	> 32 µg/mL	0.5 µg/mL (≈ 0.616 µM)	0.06 µg/mL (≈ 0.0739 µM)	2 µg/mL (≈ 2.46 µM)	32 µg/mL (≈ 39.4 µM)	0.06 µg/mL (≈ 0.0739 µM)	0.5 µg/mL (≈ 0.616 µM)	> 32 µg/mL

— ChEMBL document CHEMBL2434850, “Synthesis and antibacterial activity of novel modified 5-O-mycaminose 14-membered ketolides” (2013)
